ChEMBL document CHEMBL3994574, “Novel hamamelitannin analogues for the treatment of biofilm related MRSA infections-A scaffold hopping approach” (Eur J Med Chem, 2017)

Tests used:
[1] = tested on: Staphylococcus aureus subsp. aureus Mu50; assay: Inhibition of quorum sensing system in methicillin-resistant Staphylococcus aureus Mu50 assessed as potentiation of vancomycin-mediated reduction in CFU/biofilm at 100 uM after 24 hrs (reference value: 30 +/- 14%)
[2] = tested on: Staphylococcus aureus; assay: Growth inhibition of methicillin-resistant Staphylococcus aureus Mu50 after 20 hrs by broth microdilution method
How it was run: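 MRSA Mu50 grown in Mueller-Hinton broth at 37 °C, aerobic. MIC found in triplicate in flat-bottom 96-well plates, using a procedure from earlier work. Highest concentration tested was […].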

[3] = Inhibition of quorum sensing system in methicillin-resistant Staphylococcus aureus Mu50 assessed as potentiation of vancomycin-mediated reduction in CFU/biofilm preincubated for 20 hrs followed by vancomycin addition measured after 24 hrs; design: species or system Staphylococcus aureus subsp. aureus Mu50
[4] = tested on: Staphylococcus aureus subsp. aureus Mu50; assay: Inhibition of quorum sensing system in methicillin-resistant Staphylococcus aureus Mu50 assessed as potentiation of vancomycin-mediated reduction in CFU/biofilm at 100 uM preincubated for 20 hrs followed by vancomycin addition measured after 24 hrs (reference value: 30 +/- 14%)
[5] = Inhibition of quorum sensing system in methicillin-resistant Staphylococcus aureus Mu50 assessed as potentiation of vancomycin-mediated reduction in CFU/biofilm after 24 hrs; design: species or system Staphylococcus aureus subsp. aureus Mu50

| Structure (SMILES) | inhibition [1] [%] | MIC [2] [µM] | EC50 [3] [µM] | inhibition [4] [%] | EC50 [5] [µM] |
| --- | --- | --- | --- | --- | --- |
| O=C(OC[C@H]1OC(O)[C@@](O)(COC(=O)c2cc(O)c(O)c(O)c2)[C@@H]1O)c1cc(O)c(O)c(O)c1 (stereo not given in full) [HAMAMELITANNIN] | 57 | > 500 | 146 | 57 | 165 |
| O=C(NC[C@H]1CN(C(=O)c2ccccc2Cl)CCO1)c1ccccc1 | 41 | > 500 |  | -7 |  |
| O=C(NC[C@]1(O)CO[C@H](CNC(=O)c2ccccc2Cl)C1)c1ccccc1 | 65 | > 500 |  | 21 |  |
| O=C(NC[C@@H]1O[C@H](CNC(=O)c2ccccc2Cl)[C@@H](O)[C@H]1O)c1ccccc1 | 95 | > 500 | 2.6 | 93 | 3.71 |
| O=C(NC[C@H]1CN(C(=O)c2ccccc2)CCO1)c1ccccc1Cl | 51 | > 500 |  | -6 |  |
| O=C(NC[C@@H]1C[C@H](CNC(=O)c2ccccc2Cl)CN1)c1ccccc1 | 50 | > 500 |  | 54 |  |
| O=C(NC[C@@H]1CN[C@H](CNC(=O)c2ccccc2Cl)C1)c1ccccc1 | 47 | > 500 |  | 62 |  |
| O=C(NC[C@]1(O)CO[C@H](CNC(=O)c2ccccc2Cl)[C@H]1O)c1ccccc1 | 92 | > 500 | 0.389 | 88 | 7.98 |
| O=C(NC[C@@H]1CO[C@H](CNC(=O)c2ccccc2Cl)CO1)c1ccccc1 | 91 | > 500 | 5.57 | 95 | 13.1 |
